The values below come from ChEMBL document CHEMBL3351575, “Halogenated diarylacetylenes repress c-myc expression in cancer cells” (Bioorg Med Chem Lett, 2014).

Active and inactive are the calls of the source. The calls are words filed in the database; no cut-off is given here.

Format in all cases: functional, cell-based
Experiment [1] relates to LS174T. As to the kind of experiment: Inhibition of c-myc expression in human LS 174T cells at 1 uM after 36 hrs by Western blotting analysis. The method in brief:
(§1)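 LS174T colon cancer cells exposed to each diarylacetylene at 1 μM for 36 h, alongside a DMSO vehicle control and a reference compound; cell lysates then probed by western blot, with β-tubulin as the loading control.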
A general note: Immunoblotting shows a protein as a band on a membrane.

The nature of experiment [2]: Antiproliferative activity against human LS 174T cells after 4 days by Vi-Cell cell viability analyzer. As to conditions: LS174T, 96 h.
Experiment [3] relates to LS174T. The experiment can be described thus: Induction of p21([…]/Cip1) expression in human LS 174T cells at 1 uM after 36 hrs by Western blotting analysis. The method in brief: as §1

Take `CN(C)c1ccc(C#Cc2ccc(F)cc2)cc1`: the inhibition entry in the experiment with LS174T [1] was “Active”. The IC50 in experiment [2] was more than 3000 nM. For the same molecule, the result with LS174T [3] was Active.

On to `CN(C)c1ccc(C#Cc2cccc(F)c2F)cc1`, for which, in experiment [2], inhibition was half-maximal at 119 nM (IC50).

Turning to `CN(C)c1ccc(C#Cc2cccc(F)c2)cc1`, the inhibition entry with LS174T [1] was “Active”. In experiment [2], this molecule came in with an IC50 of more than 3000 nM. For the same molecule, the outcome in the experiment with LS174T [3] was Active.

Turning to `CN(C)c1ccc(C#Cc2c(Cl)cccc2Cl)cc1`, the inhibition result with LS174T [1] was “Active”. For the same molecule, inhibition in experiment [2] was half-maximal at 52 nM (IC50). In addition, the result with LS174T [3] was Active.

Consider `CN(C)c1ccc(C#Cc2cc(F)cc(F)c2)cc1`, for which the IC50 in experiment [2] was more than 3000 nM.

As to `CN(C)c1ccc(C#Cc2ccc(F)cc2F)cc1`, inhibition in experiment [2] was half-maximal at 56 nM (IC50).

Take `CN(C)c1ccc(C#Cc2ccccc2F)cc1`: the inhibition entry in the experiment on LS174T [1] is “Active”. Also, half-maximal inhibition in experiment [2] (IC50) was put at 39 nM. In the experiment with LS174T [3], the result was Active.

Turning to `CN(C)c1ccc(C#Cc2c(F)cccc2F)cc1`, the inhibition entry in the experiment on LS174T [1] is “Active”. The molecule also gave an IC50 in experiment [2] of 23 nM. The result in the experiment on LS174T [3] was Active.

As to `CNc1ccc(C#Cc2c(F)cccc2F)cc1`, the inhibition result in the experiment with LS174T [1] is “Active”. For the same molecule, the IC50 in experiment [2] stood at 23 nM. The outcome with LS174T [3] was Active.

For `CN(C)c1ccc(C#Cc2cc(F)ccc2F)cc1`, inhibition in experiment [2] was half-maximal at 55 nM (IC50). This counts as double-digit nanomolar.

Take `CN(C)c1ccc(C#Cc2ccccc2)cc1`: the inhibition entry with LS174T [1] is “Active”. The molecule further gave an IC50 in experiment [2] of more than 3000 nM. Besides, in the experiment on LS174T [3], the outcome was Active.

With `CN(C)c1ccc(C#Cc2c(F)cccc2Cl)cc1`, the inhibition result in the experiment on LS174T [1] was “Active”. For the same molecule, the IC50 in experiment [2] came out at 19 nM. The result in the experiment with LS174T [3] was Active.

`CN(C)c1ccc(/C=C/c2c(F)cccc2F)cc1`: the inhibition result with LS174T [1] is “Active”. In addition, the IC50 in experiment [2] was determined as 59 nM. For the same molecule, the result in the experiment with LS174T [3] was Active.

For `CN(C)c1ccc(C#Cc2ccccc2Cl)cc1`, in the experiment with LS174T [1], the inhibition result was “Active”. Also, the IC50 in experiment [2] is 31 nM. Also, the result with LS174T [3] was Active.

With `CN(C)c1ccc(C#Cc2ccc(F)c(F)c2)cc1`, the inhibition entry in the experiment with LS174T [1] was “Active”. Besides, the IC50 in experiment [2] was more than 3000 nM. Further, in the experiment on LS174T [3], the result was Active.

For the molecule `Nc1ccc(C#Cc2c(F)cccc2F)cc1`, in experiment [2], the IC50 came to 55 nM.

A word on the IC50: it is the midpoint of a concentration-inhibition curve.
